From ChEMBL document CHEMBL1124947, “Cationic antiprotozoal drugs. Trypanocidal activity of 2-(4'-formylphenyl)imidazo[1,2-a]pyridinium guanylhydrazones and related derivatives of quaternary heteroaromatic compounds” (J Med Chem, 1990)

Key:
Type in all cases: functional
Mus musculus [1] = test: Trypanocidal Activity at I.C.E. value 0.44 when administered subcutaneously.
Procedure, shortened: (§1)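 Blood-stage T. rhodesiense infection came from a standard inoculum lethal to all untreated mice. Drug was given by subcutaneous injection to groups of five mice. Survival beyond 30 days counted as cure. […] Sub-curative doses scored 0, and data were normalized at each dose.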

Mus musculus [2] = test: Trypanocidal Activity at I.C.E. value 0.25 when administered perorally.
[3] = test system: Trypanosoma brucei rhodesiense; test: In Vitro measurement of inhibition of leucine uptake in cell culture of Trypanosoma rhodesiense; conditions: read-out: ID50 (the source's name)
Procedure, shortened: (§2)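 Trypanosomes harvested from infected rats, cultured 3 h with several concentrations of drug, usually 0.1–100 µg/mL. Radiolabeled L-leucine uptake measured. ID50 is the concentration in µg/mL giving 50% inhibition of incorporation.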

Mus musculus [4] = test: Trypanocidal Activity at I.C.E. value 0.42 when administered perorally.
Mus musculus [5] = test: Trypanocidal Activity at I.C.E. value 0.45 when administered subcutaneously.; procedure, shortened: as §1
[6] = test system: Trypanosoma brucei rhodesiense; test: In Vitro measurement of inhibition of thymidine uptake in cell culture of Trypanosoma rhodesiense; conditions: read-out: ID50 (the source's name)
Procedure, shortened: (§3)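 Parasites harvested from infected rats and incubated 3 h across a drug concentration series, usually 0.1–100 µg/mL. Incorporation of radiolabeled thymidine measured. ID50 is the concentration (µg/mL) producing 50% inhibition.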

Mus musculus [7] = test: Trypanocidal Activity at I.C.E. value 0.44 when administered perorally.
Mus musculus [8] = test: Trypanocidal Activity at I.C.E. value 0.90 when administered subcutaneously.
[9] = test system: Trypanosoma brucei rhodesiense; test: In Vitro measurement of inhibition of thymidine uptake in cell culture of Trypanosoma rhodesiense.; conditions: read-out: ID50 (the source's name); procedure, shortened: as §3
Mus musculus [10] = test: Trypanocidal Activity at I.C.E. value 0.39 when administered subcutaneously.; procedure, shortened: as §1
[11] = test system: Trypanosoma brucei rhodesiense; test: In Vitro measurement of inhibition of Leucine uptake in cell culture of Trypanosoma rhodesiense.; conditions: read-out: ID50 (the source's name); procedure, shortened: as §2
Mus musculus [12] = test: Trypanocidal Activity at I.C.E. value 0.64 when administered perorally.
Mus musculus [13] = test: Trypanocidal Activity at I.C.E. value 0.80 when administered subcutaneously.
Procedure, shortened: (§4)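 Mice, in groups of five per dose, were given a standard inoculum of blood-stage T. rhodesiense that is lethal to all untreated controls, then dosed subcutaneously. Usually 11 dose levels were used (2^n × 0.42 mg/kg).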

Mus musculus [14] = test: Trypanocidal Activity at I.C.E. value 0.32 when administered perorally.
Mus musculus [15] = test: Trypanocidal Activity at I.C.E. value 0.71 when administered subcutaneously.; procedure, shortened: as §4
Mus musculus [16] = test: Trypanocidal Activity at I.C.E. value 0.24 when administered subcutaneously; procedure, shortened: as §1
Mus musculus [17] = test: Trypanocidal Activity at I.C.E. value 0.61 when administered subcutaneously.; procedure, shortened: as §4
Mus musculus [18] = test: Trypanocidal Activity at I.C.E. value 0.35 when administered subcutaneously.; procedure, shortened: as §1
[19] = test system: Trypanosoma brucei rhodesiense; test: In Vitro measurement of inhibition of leucine uptake in cell culture of Trypanosoma rhodesiense.; conditions: read-out: ID50 (the source's name); procedure, shortened: as §2
Mus musculus [20] = test: Trypanocidal Activity at I.C.E. value 0.59 when administered subcutaneously.; procedure, shortened: as §4
Mus musculus [21] = test: Trypanocidal Activity at I.C.E. value 0.23 when administered perorally.
Mus musculus [22] = test: Trypanocidal Activity at I.C.E. value 0.50 when administered perorally.

Which results are given for `Br.CC/N=C(\NCC)N/N=C/c1ccc(OCc2cn3ccccc3[n+]2C)cc1.[Br-]`?
CD50 (Mus musculus [1]): 0.8 mg/kg; CD50 (Mus musculus [2]): 106 mg/kg

For `C[n+]1cccc(COc2ccc(/C=N/NC(=N)N)cc2)c1.Cc1ccc(S(=O)(=O)O)cc1.Cc1ccc(S(=O)(=O)[O-])cc1`, which IC50 [3] is on record?
The IC50 was greater than 10 µg/mL.

And the CD50 (Mus musculus [4])?
The CD50 was 26 mg/kg.

What about the CD50 (Mus musculus [5]) of the same compound?
Its CD50 is 0.8 mg/kg.

What about the IC50 [6] of the same compound?
The IC50 was 1.8 µg/mL.

Which results are given for `Br.Cc1cccc2n1cc(/C=C/c1ccc(/C=N/NC(=N)N3CCCC3)cc1)[n+]2C.[Br-]`?
CD50 (Mus musculus [7]): 53 mg/kg; CD50 (Mus musculus [8]): 0.4 mg/kg

What does the source list for `Br.C[n+]1c(-c2ccc(/C=N/NC(=N)N3CCCC3)cc2)cn2ccccc21.[Br-]`?
IC50 [9]: 0.6 µg/mL; CD50 (Mus musculus [10]): 0.06 mg/kg; IC50 [11]: 0.6 µg/mL; CD50 (Mus musculus [12]): 6.6 mg/kg

How did the CD50 (Mus musculus [13]) turn out when `Br.CC/N=C(\NCC)N/N=C/c1ccc(/C=C/c2cn3ccccc3[n+]2C)cc1.[Br-]` was run?
Its CD50 is 0.4 mg/kg.

How did the CD50 (Mus musculus [14]) turn out when `Br.CCCCNC(=N)N/N=C/c1ccc(-c2cn3ccc(C)cc3[n+]2C)cc1.[Br-]` was run?
Its CD50 is 26 mg/kg.

What about the CD50 (Mus musculus [15]) of the same compound?
The CD50 was 0.4 mg/kg.

Which CD50 (Mus musculus [16]) does the source give for `Br.C/N=C(/N/N=C/c1ccc(-c2cn3ccccc3[n+]2C)cc1)SC.[Br-]` here?
The CD50 was 26 mg/kg.

For `CCNC(=N)N/N=C/c1ccc(/C=C/c2n(C)cc[n+]2C)cc1.Cc1ccc(S(=O)(=O)O)cc1.Cc1ccc(S(=O)(=O)[O-])cc1`, which CD50 (Mus musculus [17]) is on record?
The CD50 was 0.11 mg/kg.

Which results are given for `Br.CCN(CC)C(=N)N/N=C/c1ccc(-c2cn3ccccc3[n+]2C)cc1.[Br-]`?
IC50 [9]: 1.1 µg/mL; CD50 (Mus musculus [18]): 0.2 mg/kg; IC50 [19]: 1 µg/mL

What does the source list for `Br.Cn1c[n+](Cc2ccc(/C=N/NC3=NCCCN3)cc2)c2ccccc21.[Br-]`?
CD50 (Mus musculus [20]): 1.6 mg/kg; CD50 (Mus musculus [21]): 106 mg/kg

With `C[n+]1c(-c2ccc(/C=N/NC(=N)N)cc2)cn2cc(Cl)ccc21.Cc1ccc(S(=O)(=O)O)cc1.Cc1ccc(S(=O)(=O)[O-])cc1` as the compound, how does the CD50 (Mus musculus [10]) read?
The CD50 was 1.6 mg/kg.

What about the CD50 (Mus musculus [22]) of the same compound?
Its CD50 is 13 mg/kg.
